Data: ChEMBL document CHEMBL4715773, “New Inhibitors of Indoleamine 2,3-Dioxygenase 1: Molecular Modeling Studies, Synthesis, and Biological Evaluation” (J Med Chem, 2016)
Activity calls are given as the source filed them. No cut-off for these calls is given here.

Assays:
HCT-116 [1] = assay: Reversible induction of cell cycle arrest in human HCT-116 cells assessed as increase of accumulation at G2/M phase at 2.5 uM incubated for 24 hrs and harvested after further 24 hrs recovery in drug-free medium by […] staining based flow cytometry; format: functional
Procedure, shortened: (§1)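 Cells were exposed 24 h to 20, 10 or 2.5 μM or to 0.1% DMSO, then washed into drug-free medium for a further 24 h before harvest. DNA content was measured by propidium iodide flow cytometry on at least 10000 cells per sample. G2/M and other phase fractions are given as fold change versus DMSO, as mean ± SD of three independent experiments.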

HT-29 [2] = assay: Reversible induction of cell cycle arrest in human HT-29 cells assessed as increase of accumulation at G2/M phase at 10 uM incubated for 24 hrs and harvested after further 24 hrs recovery in drug-free medium by […] staining based flow cytometry; format: functional; procedure, shortened: as §1
HT-29 [3] = assay: Induction of cell cycle arrest in human HT-29 cells assessed as increase of accumulation at G2/M phase at 2.5 uM incubated for 24 hrs by […] staining based flow cytometry; format: functional
Procedure, shortened: (§2)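 Cells in DMEM/10% FBS were treated 24 h at 20, 10 or 2.5 μM alongside a 0.1% DMSO vehicle, then stained with propidium iodide for DNA content by flow cytometry, acquiring at least 10000 cells per sample. G0/G1, S and G2/M fractions are expressed as fold change versus DMSO. Values are mean ± SD of three independent experiments.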

HCT-116 [4] = assay: Induction of cell cycle arrest in human HCT116 cells assessed as increase of accumulation at G2/M phase at 10 uM incubated for 24 hrs by […] staining based flow cytometry; format: functional; procedure, shortened: as §2
HT-29 [5] = assay: Growth inhibition of human HT-29 cells assessed as cell viability at 2.5 uM incubated for 24 hrs by MTT assay; format: functional; conditions: read-out: Activity
Procedure, shortened: (§3)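 Cells grown in DMEM (4.5 g/L glucose) with 10% FBS, penicillin/streptomycin and 2 mM glutamine, seeded and allowed 24 h to attach, then exposed 24 h to compound. The range was 5–80 μM or 2.5–80 μM. MTT (500 μM in PBS) was added for 3 h at 37 °C in the dark. Formazan was dissolved in propan-2-ol/0.04 N HCl and read at 550 nm. Viability is given as % of 0.1% DMSO control; three independent experiments in triplicate.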

HCT-116 [6] = assay: Growth inhibition of human HCT116 cells assessed as cell viability at 10 uM incubated for 24 hrs by MTT assay; format: functional; conditions: read-out: Activity; procedure, shortened: as §3
[7] = target: T1, Indoleamine 2,3-dioxygenase 1 (Homo sapiens, UniProt P14902); assay: Inhibition of human IDO1 incubated for 60 mins in presence of L-tryptophan by HPLC analysis
Procedure, shortened: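 Recombinant human IDO1 (10 μg/mL) was assayed in 50 mM potassium phosphate pH 6.5 with 10 mM ascorbate, 10 μM methylene blue and 100 μg/mL catalase. Reaction was started with 200 μM L-Trp and run at 37 °C for 60 min. It was stopped with TCA, then held at 50 °C for 15 min to hydrolyse N-formylkynurenine. Kynurenine was measured by reversed-phase HPLC at 360 nm; triplicate determinations averaged.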
Target sequence in this assay (P14902 whole entry): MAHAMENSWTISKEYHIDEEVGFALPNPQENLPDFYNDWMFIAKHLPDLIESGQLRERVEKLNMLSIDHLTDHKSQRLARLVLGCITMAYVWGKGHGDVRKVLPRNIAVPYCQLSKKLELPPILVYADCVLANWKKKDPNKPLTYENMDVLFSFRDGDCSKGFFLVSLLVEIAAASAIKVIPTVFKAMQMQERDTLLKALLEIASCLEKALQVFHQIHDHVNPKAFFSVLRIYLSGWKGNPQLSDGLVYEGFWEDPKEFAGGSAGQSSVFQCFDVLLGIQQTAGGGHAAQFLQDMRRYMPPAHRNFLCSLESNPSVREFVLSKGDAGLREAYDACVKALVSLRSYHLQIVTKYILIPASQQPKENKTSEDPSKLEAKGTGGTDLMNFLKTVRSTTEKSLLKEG

HT-29 [8] = assay: Growth inhibition of human HT-29 cells incubated for 24 hrs by MTT assay; format: functional, cell-based; procedure, shortened: as §3
HCT-116 [9] = assay: Growth inhibition of human HCT116 cells incubated for 24 hrs by MTT assay; format: functional, cell-based; procedure, shortened: as §3
HT-29 [10] = assay: Induction of cell death in human HT-29 cells assessed as reduction in Bcl-xL expression at 10 uM incubated for 24 hrs by Western blot analysis; format: functional, cell-based; conditions: dose 2.5 µM, in the assay text read “at 2.5 uM” for “at 10 uM”
Procedure, shortened: (§4)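 Cells were treated 24 h with compound or DMSO, then lysed in RIPA-type buffer (50 mM Tris pH 7.4, 150 mM NaCl, 0.1% SDS, 1% deoxycholate, 1% Triton X-100, 5 mM EDTA, protease inhibitors). Protein was quantified by Bradford, run on 12% SDS-PAGE and transferred to PVDF. Blots were probed overnight at 4 °C for Mcl1, Bcl-xL (1:1000), β-catenin (1:500) and β-actin loading control (1:5000), with HRP secondary and ECL detection.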

HT-29 [11] = assay: Induction of cell death in human HT-29 cells assessed as reduction in Mcl1 expression at 10 uM incubated for 24 hrs by Western blot analysis; format: functional, cell-based; conditions: dose 2.5 µM, in the assay text read “at 2.5 uM” for “at 10 uM”; procedure, shortened: as §4
HT-29 [12] = assay: Induction of cell death in human HT-29 cells assessed as reduction in beta-catenin expression at 10 uM incubated for 24 hrs by Western blot analysis; format: functional, cell-based; conditions: dose 2.5 µM, in the assay text read “at 2.5 uM” for “at 10 uM”; procedure, shortened: as §4
HT-29 [13] = assay: Induction of cell death in human HT-29 cells assessed as reduction in Bcl-xL expression at 2.5 uM incubated for 24 hrs by Western blot analysis; format: functional, cell-based; procedure, shortened: as §4
HT-29 [14] = assay: Induction of cell death in human HT-29 cells assessed as reduction in Mcl1 expression at 2.5 uM incubated for 24 hrs by Western blot analysis; format: functional, cell-based; procedure, shortened: as §4
HT-29 [15] = assay: Induction of cell death in human HT-29 cells assessed as reduction in beta-catenin expression at 2.5 uM incubated for 24 hrs by Western blot analysis; format: functional, cell-based; procedure, shortened: as §4
HCT-116 [16] = assay: Reversible induction of cell cycle arrest in human HCT-116 cells assessed as increase of accumulation at G2/M phase at 10 uM incubated for 24 hrs and harvested after further 24 hrs recovery in drug-free medium by […] staining based flow cytometry; format: functional; procedure, shortened: as §1
HT-29 [17] = assay: Reversible induction of cell cycle arrest in human HT-29 cells assessed as increase of accumulation at G2/M phase at 20 uM incubated for 24 hrs and harvested after further 24 hrs recovery in drug-free medium by […] staining based flow cytometry; format: functional; procedure, shortened: as §1
HT-29 [18] = assay: Induction of cell cycle arrest in human HT-29 cells assessed as increase of accumulation at G2/M phase at 20 uM incubated for 24 hrs by […] staining based flow cytometry; format: functional; conditions: dose 10.0 µM, in the assay text read “at 10 uM” for “at 20 uM”; procedure, shortened: as §2
HT-29 [19] = assay: Growth inhibition of human HT-29 cells assessed as cell viability at 10 uM incubated for 24 hrs by MTT assay; format: functional; conditions: read-out: Activity; procedure, shortened: as §3
HCT-116 [20] = assay: Growth inhibition of human HCT116 cells assessed as cell viability at 20 uM incubated for 24 hrs by MTT assay; format: functional; conditions: read-out: Activity; procedure, shortened: as §3
HCT-116 [21] = assay: Induction of cell cycle arrest in human HCT116 cells assessed as increase of accumulation at G2/M phase at 20 uM incubated for 24 hrs by […] staining based flow cytometry; format: functional; procedure, shortened: as §2
HCT-116 [22] = assay: Induction of cell death in human HCT-116 cells assessed as reduction in Bcl-xL expression at 10 uM incubated for 24 hrs by Western blot analysis; format: functional, cell-based; conditions: dose 20.0 µM, in the assay text read “at 20 uM” for “at 10 uM”; procedure, shortened: as §4
HCT-116 [23] = assay: Induction of cell death in human HCT-116 cells assessed as reduction in Mcl1 expression at 10 uM incubated for 24 hrs by Western blot analysis; format: functional, cell-based; conditions: dose 20.0 µM, in the assay text read “at 20 uM” for “at 10 uM”; procedure, shortened: as §4
HCT-116 [24] = assay: Induction of cell death in human HCT-116 cells assessed as reduction in beta-catenin expression at 10 uM incubated for 24 hrs by Western blot analysis; format: functional, cell-based; conditions: dose 20.0 µM, in the assay text read “at 20 uM” for “at 10 uM”; procedure, shortened: as §4
[25] = target: T1, Indoleamine 2,3-dioxygenase 1; assay: Inhibition of human IDO1 at 100 uM incubated for 60 mins in presence of L-tryptophan by HPLC analysis relative to control
Target sequence in this assay (P14902 whole entry, looked up): as the sequence (P14902 whole entry) above

HT-29 [26] = assay: Induction of cell death in human HT-29 cells assessed as reduction in Mcl1 expression at 10 uM incubated for 24 hrs by Western blot analysis
HT-29 [27] = assay: Induction of cell death in human HT-29 cells assessed as reduction in Bcl-xL expression at 10 uM incubated for 24 hrs by Western blot analysis
HT-29 [28] = assay: Induction of cell death in human HT-29 cells assessed as reduction in beta-catenin expression at 10 uM incubated for 24 hrs by Western blot analysis

## COc1cc(OC)cc(Sc2c[nH]c3ccc(Cl)cc23)c1
HCT-116 [1]
  Activity: Active
HT-29 [2]
  Activity: Active
HT-29 [3]
  Activity: Active
HCT-116 [4]
  Activity: Active
HT-29 [5]
  viability at 2.5 µM: 40%
HCT-116 [6]
  viability at 10 µM: 40%
[7]
  IC50: 7 µM
HT-29 [8]
  growth inhibition (GI): Dose-dependent effect
HCT-116 [9]
  growth inhibition (GI): Dose-dependent effect
HT-29 [10]
  Activity: Active
HT-29 [11]
  Activity: Active
HT-29 [12]
  Activity: Active
HT-29 [13]
  Activity: Active
HT-29 [14]
  Activity: Active
HT-29 [15]
  Activity: Active

## COc1ccccc1Cc1c[nH]c2ccc(Cl)cc12
[7]
  IC50: 63 µM

## COc1cc(OC)cc(Sc2c[nH]c3c(Cl)cccc23)c1
[7]
  IC50: > 200 µM

## COc1ccc(Sc2c[nH]c3ccc(Cl)cc23)cc1
[7]
  IC50: 16 µM

## Cc1cc(C)cc(Sc2c[nH]c3ccc(Cl)cc23)c1
[7]
  IC50: 20 µM

## COc1ccccc1Sc1c[nH]c2ccc(F)cc12
[7]
  IC50: 32 µM

## COC(=O)c1[nH]c2ccc(Cl)cc2c1Sc1ccccc1OC
[7]
  IC50: > 200 µM

## COc1cc(OC)cc(Sc2c[nH]c3cccc(Cl)c23)c1
[7]
  IC50: 52 µM

## COc1cccc(Sc2c[nH]c3ccc(Cl)cc23)c1
[7]
  IC50: 21 µM

## COc1cc(OC)cc(Sc2c(C)[nH]c3ccc(Cl)cc23)c1
[7]
  IC50: 45 µM

## COc1ccc(Sc2c[nH]c3ccc(Cl)cc23)c(OC)c1
[7]
  IC50: > 50 µM

## COc1ccccc1C(=O)c1c[nH]c2ccc(Cl)cc12
[7]
  IC50: > 200 µM

## COc1ccccc1S(=O)(=O)c1c[nH]c2ccc(Cl)cc12
[7]
  IC50: > 200 µM

## COc1ccccc1Sc1c[nH]c2ccc(I)cc12
[7]
  IC50: 45 µM

## COc1ccccc1Sc1c[nH]c2ccc(Cl)cc12
HCT-116 [16]
  Activity: Active
HT-29 [17]
  Activity: Active
HT-29 [18]
  Activity: Active
HT-29 [19]
  viability at 10 µM: 40%
HCT-116 [20]
  viability at 20 µM: 40%
HCT-116 [21]
  Activity: Active
[7]
  IC50: 17.5 µM
HT-29 [8]
  growth inhibition (GI): Dose-dependent effect
HCT-116 [9]
  growth inhibition (GI): Dose-dependent effect
HCT-116 [22]
  Activity: Active
HCT-116 [23]
  Activity: Active
HCT-116 [24]
  Activity: Active
[25]
  inhibition: 80%
HT-29 [26]
  Activity: Active
HT-29 [27]
  Activity: Active
HT-29 [28]
  Activity: Active

## Cc1cccc(Sc2c[nH]c3ccc(Cl)cc23)c1
[7]
  IC50: 100 µM

## COc1cc(OC)cc(Sc2c[nH]c3ccccc23)c1
[7]
  IC50: 25 µM

## Cc1ccccc1Sc1c[nH]c2ccc(Cl)cc12
[7]
  IC50: 21 µM

## COc1cc(OC)cc(Sc2c[nH]c3cc(Cl)ccc23)c1
[7]
  IC50: 15 µM

## COc1cc(OC)cc(Sc2c[nH]c3ncccc23)c1
[7]
  IC50: > 200 µM

## Clc1ccc2[nH]cc(Sc3ccccc3)c2c1
[7]
  IC50: > 200 µM

## COc1cc(OC)cc(Sc2c[nH]c3c(Cl)c(Cl)ccc23)c1
[7]
  IC50: 90 µM

## Cc1ccc(Sc2c[nH]c3ccc(Cl)cc23)cc1
[7]
  IC50: > 200 µM

## COc1cc(Sc2c[nH]c3ccc(Cl)cc23)cc(OC)c1OC
[7]
  IC50: 40 µM

## COc1ccccc1Sc1c[nH]c2ccc(Br)cc12
[7]
  IC50: 24 µM

## CCOc1ccc2[nH]cc(Sc3ccccc3OC)c2c1
[7]
  IC50: > 200 µM
